Results from ChEMBL document CHEMBL3297654, “Synthesis, antimicrobial and cytotoxic activities, and structure-activity relationships of gypsogenin derivatives against human cancer cells” (Eur J Med Chem, 2014).

Experiments:
[1] = system: HL-60; assay: Antiproliferative activity against human HL60 cells after 24 and 72 hrs by MTT assay; format: functional, cell-based
Method in brief: (§1)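 ATCC human cell lines are kept in RPMI, DMEM or McCoy's 5A with 10–15% heat-inactivated FCS at 37 °C and 5% CO2. They are seeded at 1×10^4–1×10^5 cells/mL in 48-well plates and exposed to 0.5, 10, 20 or 40 µM. Viability is read by MTT (590 nm) at 24 and 72 h. Growth is expressed relative to untreated cells and IC50 is fitted, in triplicate.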

[2] = system: HT-29; assay: Induction of necrosis in human HT-29 cells at 0.5 uM after 48 hrs by Hoechst 33258/propidium iodide staining based phase contrast microscopic analysis; format: functional
Method in brief: (§2)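 Cells in 48-well plates treated with 0.5, 10, 20 or 40 µM for 24 and 48 h. Values are read at 48 h, 20 µM for test agents and 0.5 µM for controls. Staining is Hoechst 33258/propidium iodide double staining with fluorescence microscopy. Blue nuclei are viable or early-to-mid apoptotic, and pink nuclei are late apoptotic or necrotic. Apoptosis and necrosis are scored from chromatin condensation as % of cells. Cells are grown at 37 °C in 5% CO2 in RPMI, DMEM or McCoy's 5A with 10–15% heat-inactivated FCS.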

[3] = Antiproliferative activity against human Saos2 cells after 24 and 72 hrs by MTT assay; format: functional, cell-based; conditions: SAOS-2; method in brief: as §1
[4] = system: HT-29; assay: Induction of apoptosis in human HT-29 cells at 0.5 uM after 48 hrs by Hoechst 33258/propidium iodide staining based phase contrast microscopic analysis; format: functional; method in brief: as §2
[5] = system: MCF7; assay: Induction of necrosis in human MCF7 cells at 0.5 uM after 48 hrs by Hoechst 33258/propidium iodide staining based phase contrast microscopic analysis; format: functional; method in brief: as §2
[6] = system: HT-29; assay: Antiproliferative activity against human HT-29 cells after 24 and 72 hrs by MTT assay; format: functional, cell-based; method in brief: as §1
[7] = system: SAOS-2; assay: Induction of necrosis in human Saos2 cells at 0.5 uM after 48 hrs by Hoechst 33258/propidium iodide staining based phase contrast microscopic analysis; format: functional; method in brief: as §2
[8] = system: MCF7; assay: Induction of apoptosis in human MCF7 cells at 0.5 uM after 48 hrs by Hoechst 33258/propidium iodide staining based phase contrast microscopic analysis; format: functional; method in brief: as §2
[9] = system: Caco-2; assay: Induction of apoptosis in human Caco2 cells at 0.5 uM after 48 hrs by Hoechst 33258/propidium iodide staining based phase contrast microscopic analysis; format: functional; method in brief: as §2
[10] = system: Caco-2; assay: Antiproliferative activity against human Caco2 cells after 24 and 72 hrs by MTT assay; format: functional, cell-based; method in brief: as §1
[11] = system: HL-60; assay: Induction of necrosis in human HL60 cells at 0.5 uM after 48 hrs by Hoechst 33258/propidium iodide staining based phase contrast microscopic analysis; format: functional; method in brief: as §2
[12] = system: HeLa; assay: Induction of apoptosis in human HeLa cells at 0.5 uM after 48 hrs by Hoechst 33258/propidium iodide staining based phase contrast microscopic analysis; format: functional; method in brief: as §2
[13] = system: HeLa; assay: Induction of necrosis in human HeLa cells at 0.5 uM after 48 hrs by Hoechst 33258/propidium iodide staining based phase contrast microscopic analysis; format: functional; method in brief: as §2
[14] = system: HL-60; assay: Induction of apoptosis in human HL60 cells at 0.5 uM after 48 hrs by Hoechst 33258/propidium iodide staining based phase contrast microscopic analysis; format: functional; method in brief: as §2
[15] = system: Caco-2; assay: Induction of necrosis in human Caco2 cells at 0.5 uM after 48 hrs by Hoechst 33258/propidium iodide staining based phase contrast microscopic analysis; format: functional; method in brief: as §2
[16] = system: HeLa; assay: Antiproliferative activity against human HeLa cells after 24 and 72 hrs by MTT assay; format: functional, cell-based; method in brief: as §1
[17] = system: SAOS-2; assay: Induction of apoptosis in human Saos2 cells at 0.5 uM after 48 hrs by Hoechst 33258/propidium iodide staining based phase contrast microscopic analysis; format: functional; method in brief: as §2

COc1cccc2c1C(=O)c1c(O)c3c(c(O)c1C2=O)C[C@@](O)(C(=O)CO)C[C@@H]3O[C@H]1C[C@H](N)[C@H](O)[C@H](C)O1 [DOXORUBICIN]
IC50 [1]: 330 nM
Activity [2]: 49%
IC50 [3]: 330 nM
Activity [4]: 5%
Activity [5]: 44%
IC50 [6]: 310 nM
Activity [7]: 34%
Activity [8]: 1%
Activity [9]: 4%
IC50 [10]: 350 nM
Activity [11]: 45%
Activity [12]: 2%
Activity [13]: 28%
Activity [14]: 2%
Activity [15]: 47%
IC50 [16]: 340 nM
Activity [17]: 2%
